From PubChem
Ecoli WT expand: growth inhibitors of wild-type E. coli, primary screen, strain BW25113, expanded library, OD600 | OD600 absorbance | growth inhibition, % at 100 µM | 98,000 tested, 0.15% active;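 active means growth inhibition above about 50% at one test dose, limit read from the data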;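 further: growth measured after 20 h incubation at 37 °C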
tolC growth inh: growth inhibitors of E. coli tolC mutant, primary screen, strain BW25113 ΔtolC::kan, 384-well. OD615. growth inhibition, % at 10 µM (by protocol). 65,000 tested, 2.2% active. AID 573, 2007;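 active means growth inhibition at or above a cutoff equal to the mean over every tested compound plus 3 SD, cut at about 60% in these data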;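 further: growth measured after 20 h incubation at 37 °C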
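Assay system: tolC-deleted E. coli BW25113. Medium: kanamycin-containing LB broth (50 µg/mL). Dosing: 10 µM final, single dose. Timing: bacterial growth with compound for 20 h at 37 °C. Detection: A615 absorbance measurement. Read-out basis: growth inhibition in percent.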
CYP2C19 inh: blockers of cytochrome P450 2C19 activity – biochemical, luminescence, ADME assay, primary screen; CYP2C19 Supersomes, luciferin-H EGE luminescence, 30 min; AID 778, 2007; inhibition, % at 5 µM; 96,000 tested, 21% active;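 active means CYP2C19 inhibition above a set limit at 5 µM in the primary screen, cut at about 50% in these data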;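 further: plate controls were negative control wells for no effect and 2.5 mM tranylcypromine positive control for full effect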
CYP2C19 act: human CYP2C19 activators, primary screen, biochemical, luminescence; Cytochrome P450 2C19 (Homo sapiens), P33261; recombinant CYP2C19, luciferin-H EGE luminescence; hits give high values; 0 = fully inhibited enzyme, 1 = untreated enzyme; 96,000 tested, under 10 active; AID 1025, 2008; activation factor at 5 µM;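 active means activation factor of at least 2 at 5 µM in the primary screen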;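 further: 0 = wells with 2.5 mM tranylcypromine and 1 = vehicle-only wells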
CYP2C9 inh: blockers of cytochrome P450 2C9 activity – biochemical, luminescence, ADME assay, primary screen | CYP2C9 Supersomes, luciferin-H conversion | AID 777, 2007 | 96,000 tested, 20% active | inhibition, % at 5 µM;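 active means blocking of liver enzyme CYP2C9 beyond about 50% at 5 µM, limit read from the data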
Target sequence (P11712 whole entry, looked up): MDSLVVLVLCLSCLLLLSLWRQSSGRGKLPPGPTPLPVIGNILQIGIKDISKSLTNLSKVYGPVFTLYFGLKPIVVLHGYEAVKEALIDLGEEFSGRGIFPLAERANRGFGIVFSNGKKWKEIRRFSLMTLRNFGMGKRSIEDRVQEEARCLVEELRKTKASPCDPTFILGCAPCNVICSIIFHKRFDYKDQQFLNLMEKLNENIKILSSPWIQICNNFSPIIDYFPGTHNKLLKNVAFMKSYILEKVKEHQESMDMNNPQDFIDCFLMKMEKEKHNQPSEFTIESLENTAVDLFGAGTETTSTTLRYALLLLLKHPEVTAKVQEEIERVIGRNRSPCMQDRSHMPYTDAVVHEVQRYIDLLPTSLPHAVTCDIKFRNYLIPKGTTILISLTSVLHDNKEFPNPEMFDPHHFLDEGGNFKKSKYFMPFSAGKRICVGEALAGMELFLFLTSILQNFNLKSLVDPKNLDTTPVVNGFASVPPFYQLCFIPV
CYP2C9 activ: human CYP2C9 activators, primary screen, biochemical, luminescence; Cytochrome P450 2C9 (Homo sapiens), P11712; recombinant CYP2C9, luciferin-H conversion; hits give high values; factor 1 = untreated enzyme, 0 = blocked; activation factor at 5 µM; 96,000 tested, 1.4% active;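 active means activation factor of 2 or more for CYP2C9 at a 5 µM dose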;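 further: 0 = sulfaphenazole-blocked wells and 1 = vehicle-only wells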
* marks the source's active call; other numbers are inactive results; / = no result shown. Only some compounds are listed: those with a hit (about 29% of all), similar ones and a draw of the others.

SMILES | Ecoli WT expand | tolC growth inh | CYP2C19 inh | CYP2C19 act | CYP2C9 inh | CYP2C9 activ
O=C(COC(=O)C1(c2ccc(Cl)cc2)CCCC1)NC1CCS(=O)(=O)C1 (stereo unspecified) | 4 | / | 27 | 0.7 | 4 | 1
CCOC(=O)CNC(=O)c1cc(C)oc1C | 7 | -4 | 3 | 1 | -9 | 1.1
Cc1ccccc1OCC(=O)N(Cc1ccc(N(C)C)cc1)C1CCS(=O)(=O)C1 (stereo unspecified) | -3 | 9 | 22 | 0.8 | 13 | 0.9
COc1ccc(C2=Nn3c(nnc3-c3ccccc3)SC2)cc1OC | -5 | 20 | 72* | 0.3 | 30 | 0.7
O=c1c2c([nH]c3ccccc13)CCCC2 | 19 | / | 4 | 1 | -139 | 2.4*
COCC(=O)Nc1nc2ccccc2s1 | 5 | / | 5 | 0.9 | -16 | 1.2
COc1ccc2nc(N=Nc3ccc(N(C)C)cc3)sc2c1 | -12 | / | 58* | 0.4 | 21 | 0.8
Cc1cc(C)n(Cc2cccc(F)c2)c(=O)c1C#N | 8 | -4 | 11 | 0.9 | 6 | 0.9
Cc1cccc(-c2nnc3sc(-c4ccccc4)nn23)c1 | -13 | -12 | 29 | 0.7 | 12 | 0.9
O=C(c1ccc2ncsc2c1)N1CCN(c2ccc(O)cc2)CC1 | 0 | / | 6 | 0.9 | 16 | 0.8
CCCn1c(/N=C/c2ccc3c(c2)OCO3)nc2ccccc21 | 0 | / | 4 | 1 | 0 | 1
COc1ccc(-n2c(=O)c3ccccc3n(CC(=O)Nc3cc(C)on3)c2=O)cc1OC | -8 | -9 | 8 | 0.9 | 26 | 0.7
Cc1ccc(N(CC(=O)Nc2cccc(C)c2)S(=O)(=O)c2cccc3nonc23)cc1 | -7 | 62* | 55* | 0.4 | 89* | 0.1
CN(c1ccc(C(=O)Nc2nccs2)cc1)S(=O)(=O)c1ccccc1 | 0 | 18 | 73* | 0.3 | 51* | 0.5
Cc1ccc(C(=O)NCc2ccc(Cl)c(Cl)c2)o1 | 22 | 43 | 84* | 0.2 | 35 | 0.7
CCCOc1ccccc1Cn1c(=O)oc2ccc(C)cc21 | 2 | 73* | 96* | 0 | 84* | 0.2
CC(CNC(=O)C(=O)NC(C)CCc1ccccc1)Cc1ccccc1 (stereo unspecified) | -5 | / | 8 | 0.9 | 13 | 0.9
O=c1nc2ccccc2c2n1CC(CN1CCN(c3ccccc3F)CC1)N2 (stereo unspecified) | 2 | / | -1 | 1 | 36 | 0.6
O=C(c1ccco1)N1CCN(c2ncnc3scc(-c4ccccc4)c23)CC1 | -2 | / | 8 | 0.9 | 38 | 0.6
CC(=O)c1ccc(OCCCC(=O)OCC(=O)N2CCN(c3ccccc3)CC2)cc1 | 2 | 14 | 14 | 0.9 | 16 | 0.8
CCOC(=O)C1=C(C)NC(=O)NC1c1ccc(OCCO)c(OC)c1 (stereo unspecified) | 4 | -12 | -7 | 1.1 | -2 | 1
CN(Cc1nc(-c2ccccn2)no1)S(=O)(=O)c1ccccc1 | 8 | -5 | 64* | 0.4 | 15 | 0.8
O=[N+]([O-])c1cc(/C=N/O)ccc1Sc1ccccc1 | 2 | / | 11 | 0.9 | 67* | 0.3
C=CCOc1nc(-c2ccncc2)nc2ccccc12 | -4 | 3 | 79* | 0.2 | 64* | 0.4
COc1cc(-c2nnc(CSc3nnc4nc(C)cc(C)n34)o2)cc(OC)c1OC | -4 | -13 | 10 | 0.9 | 9 | 0.9
Cc1[nH]nc(-c2ccc(O)cc2O)c1Oc1ccccc1 | 15 | 4 | 100* | 0 | 99* | 0
CCOC(=O)c1nnn(-c2nonc2N)c1CN1CCc2ccccc2C1 | 2 | 15 | 8 | 0.9 | 58* | 0.4
